Experiment [1] is described as follows: reducers of endogenous Her2 protein level, primary screen, SKBR3 breast tumor cells, AlphaScreen, ATP viability (AID 461;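 active means Her2 level under about 52% in both replicate screens, with viability over 70% of control, limit read from the data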;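 on Her2 level: lower value means less Her2 protein in the cells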;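 on viability: percent of carrier control wells set as 100% viability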). Conditions: 18-24 h, measured here: SKBR3 viability, ATP luminescence, at 10 µM.
Experiment [2] deals with Receptor tyrosine-protein kinase erbB-2 (Homo sapiens) (UniProt P04626). The experiment is described as above. Conditions: 18-24 h, at 10 µM, stronger effect = lower value.
The nature of experiment [3]: SK-BR-3 cell growth inhibitors, pilot screen, 24 h, human (AID 572).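 Further: compound exposure lasted between 18 and 24 h rather than exactly 24 h; 100% = carrier-treated control wells.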 Conditions: SK-BR-3 viability, CellTiter-Glo luminescence, at 10 µM, stronger effect = lower value.
Experiment [4] is described as follows: HUVEC growth inhibition – cell-based, human, primary screen (AID 575;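 active means viability at or below 30% in both replicate assays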;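 further: 100% = median of untreated cell wells with 0.1% DMSO on each plate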). As to conditions: HUVEC proliferation, CellTiter-Glo luminescence, 72 h; at 10 µM; stronger effect = lower value. The essentials:
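Test system: HUVEC primary cells. Quantity: 1250 endothelial cells in each well. Dosing: single-point 10 µM, DMSO 0.1% final. Incubation: 72 h treatment at 37 °C. Measured by: CTG luminescence. Control set: DMSO cell controls and MePR drug controls. Plate: collagen-coated 384-well format.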

The nature of experiment [5]: growth inhibitors of H69AR lung tumor, primary screen, human, duplicate replicates (AID 580;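 active means viability at or under a set limit in both replicates, limit being median viability minus 3 SD, cut at about 48% in these data, passing the limit was not always enough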;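 further: 100% = mean luminescence of untreated wells and 0% = no signal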). As to conditions: H69AR lung tumor cells viability, ATP luminescence, 72 h; at 10 µM; stronger effect = lower value.
A short description of experiment [6]: reversal of MRP1-mediated doxorubicin resistance, pilot screen, H69AR cells, doxorubicin co-treatment (AID 601;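 active means viability loss from added drug above about 55%, and viability with drug at most 40%, in both replicates, limit read from the data, passing the limit was not always enough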). As to conditions: CellTiter-Glo, 72 h, at 10 µM; for differential viability (reversal): stronger effect = higher value. (Cellular ATP, detected with luciferase, serves as a proxy for viable cell number.)
Experiment [7] in a line: 384-well plate pilot, post-Golgi transport modulator project, inhibition of yeast transport mutant growth (AID 636; in the data active means inhibition above about 31%). Conditions: absorbance 615 nm, about 18 h, stronger effect = higher value.
The nature of experiment [8]: growth suppression of yeast trafficking mutant, preliminary HTS, modulators of trafficking downstream of Golgi apparatus project, 1536-format plate, OD 615 nm (AID 637; in the data active means inhibition above about 30%). As to conditions: yeast transport mutant growth, absorbance 615 nm, 18 h; stronger effect = higher value.
[9] abbreviates: H69AR cells + 2 uM doxorubicin, measured here: viability with 2 uM doxorubicin, stronger effect = lower value.
Where [10] appears, read: H69AR cells, compound alone cytotoxicity.

These results are taken from PubChem BioAssay.

Active and inactive are the calls of the source.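 How the source made its calls, unless noted: active means viability at or below 10% of carrier control in both of two separate runs; inconclusive means viability at or below 10% in only one of the two runs; inactive means the rest.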

Sequence of Receptor tyrosine-protein kinase erbB-2 (Homo sapiens) (P04626 whole entry, looked up): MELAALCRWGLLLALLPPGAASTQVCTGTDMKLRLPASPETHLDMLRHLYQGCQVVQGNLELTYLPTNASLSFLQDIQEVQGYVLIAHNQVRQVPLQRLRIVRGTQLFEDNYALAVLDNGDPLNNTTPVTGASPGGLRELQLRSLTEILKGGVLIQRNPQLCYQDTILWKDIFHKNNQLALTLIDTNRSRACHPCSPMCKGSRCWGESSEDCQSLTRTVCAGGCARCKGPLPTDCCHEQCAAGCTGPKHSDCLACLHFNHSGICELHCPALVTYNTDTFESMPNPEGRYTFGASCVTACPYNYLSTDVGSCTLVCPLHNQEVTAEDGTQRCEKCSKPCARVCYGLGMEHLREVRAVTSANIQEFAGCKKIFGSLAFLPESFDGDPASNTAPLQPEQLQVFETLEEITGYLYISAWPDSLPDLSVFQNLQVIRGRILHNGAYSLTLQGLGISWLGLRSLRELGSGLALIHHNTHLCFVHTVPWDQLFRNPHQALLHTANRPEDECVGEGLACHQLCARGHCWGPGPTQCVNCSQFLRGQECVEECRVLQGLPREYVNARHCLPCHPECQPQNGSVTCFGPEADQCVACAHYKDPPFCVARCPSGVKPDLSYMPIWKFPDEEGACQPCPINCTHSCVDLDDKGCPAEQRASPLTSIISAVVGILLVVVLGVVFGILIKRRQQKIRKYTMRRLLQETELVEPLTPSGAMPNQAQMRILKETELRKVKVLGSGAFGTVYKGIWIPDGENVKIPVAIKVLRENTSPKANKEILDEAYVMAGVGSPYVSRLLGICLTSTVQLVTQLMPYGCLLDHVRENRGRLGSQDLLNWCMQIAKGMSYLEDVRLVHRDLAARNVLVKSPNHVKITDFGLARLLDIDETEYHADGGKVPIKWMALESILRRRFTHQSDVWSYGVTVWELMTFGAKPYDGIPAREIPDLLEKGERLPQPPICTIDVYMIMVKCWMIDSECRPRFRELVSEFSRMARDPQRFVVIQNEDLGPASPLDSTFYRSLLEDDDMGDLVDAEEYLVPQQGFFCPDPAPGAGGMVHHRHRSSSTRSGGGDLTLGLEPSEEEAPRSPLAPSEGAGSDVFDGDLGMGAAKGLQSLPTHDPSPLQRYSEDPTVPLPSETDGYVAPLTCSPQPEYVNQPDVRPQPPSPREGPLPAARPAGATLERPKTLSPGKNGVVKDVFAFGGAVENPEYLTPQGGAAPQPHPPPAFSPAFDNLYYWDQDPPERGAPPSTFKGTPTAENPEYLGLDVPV

As for `Cc1nc(N2CCC(C)CC2)c2c(C)c(C(=O)O)sc2n1`, the viability in experiment [1] is 100%; in experiment [3], 100% (inactive); in experiment [4] it was 74.2% (inactive); in experiment [5], 84.9% (inactive); in experiment [6] (setting [9]), 81.3%; in experiment [6] (setting [10]), 84.9%. Further, the Her2 level in experiment [2] is 77% (inactive). The differential viability (reversal) in experiment [6] (H69AR cells + 2 uM doxorubicin) was 3.62% (inactive). Besides, the figures for the inhibition in experiment [7] and in experiment [8] were -4.74% (inactive) and -6.33% (inactive), respectively.
As for `CC(C)Cn1c(CN2CCCCC2C)nc2c1c(=O)n(C)c(=O)n2C` (stereo not given), the viability in experiment [1] was 88.5%; in experiment [3] it was 88.5% (inactive); in experiment [4], 109% (inactive); in experiment [5], 94.2% (inactive); in experiment [6] (setting [9]) it was 77.6%; in experiment [6] (setting [10]), 94.2%. In addition, in experiment [2], the Her2 level was 91.5% (inactive). The differential viability (reversal) in experiment [6] (H69AR cells + 2 uM doxorubicin) is 16.7% (inactive). The values for the inhibition in experiment [7] and in experiment [8] were -5.73% (inactive) and -3.61% (inactive), respectively.
With `CSc1cccc(NC(=O)C2CCCN2S(=O)(=O)c2ccc3c(c2)CCC(=O)N3)c1` (stereo not given), the viability in experiment [1] was 93%; in experiment [3], 93% (inactive); in experiment [4] it was 94.7% (inactive); in experiment [5] it was 89% (inactive); in experiment [6] (setting [9]), 88.6%; in experiment [6] (setting [10]), 89%. Further, the Her2 level in experiment [2] is 93.5% (inactive). Also, the differential viability (reversal) in experiment [6] (H69AR cells + 2 uM doxorubicin) was 0.435% (inactive). Further, the inhibition was -4.21% (inactive) in experiment [7] and -8.73% (inactive) in experiment [8].
As for `Cc1cccc(-c2cc3nc4c(c(N5CCC6(CC5)OCCO6)n3n2)CCCC4)c1`, the viability in experiment [1] was 80.5%; in experiment [3], 80.5% (inactive); in experiment [4] it was 77.8% (inactive); in experiment [5], 83.9% (inactive); in experiment [6] (setting [9]), 93%; in experiment [6] (setting [10]), 83.9%. In addition, the Her2 level in experiment [2] was 100% (inactive). In addition, the differential viability (reversal) in experiment [6] (H69AR cells + 2 uM doxorubicin) is -9.12% (inactive). Besides, the inhibition in experiment [7] was -2.13% (inactive); in experiment [8], 9.37% (inactive).
Regarding `COc1ccc(C(=O)N2CCN(S(=O)(=O)c3cc(Cl)ccc3OC)CC2)cc1`, the viability in experiment [1] was 108%; in experiment [3] it was 108% (inactive); in experiment [4] it was 95.6% (inactive); in experiment [5] it was 103% (inactive); in experiment [6] (setting [9]), 102%; in experiment [6] (setting [10]) it was 103%. Further, in experiment [2], the Her2 level was 100% (inactive). In addition, in experiment [6] (H69AR cells + 2 uM doxorubicin), the differential viability (reversal) is 1.29% (inactive). Further, the figures for the inhibition in experiment [7] and in experiment [8] were -2.37% (inactive) and 8.33% (inactive), respectively.
Turning to `O=C1CCCC2=C1C(c1ccsc1)CC(=O)N2c1ccccc1` (stereo not given), the viability in experiment [1] was 90.5%; in experiment [3], 90.5% (inactive); in experiment [4], 113% (inactive); in experiment [5], 92.4% (inactive); in experiment [6] (setting [9]), 95.7%; in experiment [6] (setting [10]), 92.4%. For the same molecule, the Her2 level in experiment [2] is 96% (inactive). Further, the differential viability (reversal) in experiment [6] (H69AR cells + 2 uM doxorubicin) is -3.37% (inactive). Further, the inhibition was -3.29% (inactive) in experiment [7] and -3.82% (inactive) in experiment [8].
With `CCOC(=O)c1c(NC(=O)c2ccn(CC)n2)sc2c1CCCC2`, the viability in experiment [1] is 88%; in experiment [3] it was 88% (inactive); in experiment [4], 75.5% (inactive); in experiment [5], 77.2% (inactive); in experiment [6] (setting [9]), 92.2%; in experiment [6] (setting [10]), 77.2%. Moreover, in experiment [2], the Her2 level was 70% (inactive). Moreover, in experiment [6] (H69AR cells + 2 uM doxorubicin), the differential viability (reversal) was -15% (inactive). The inhibition in experiment [7] is -4.74% (inactive); in experiment [8], 1.67% (inactive).
Take `Cc1cc(NC(=O)CSc2ccc(Cl)cc2)no1`: the viability in experiment [1] was 88.5%; in experiment [3], 88.5% (inactive); in experiment [4] it was 91.3% (inactive); in experiment [5], 61% (inactive); in experiment [6] (setting [9]), 71.7%; in experiment [6] (setting [10]) it was 61%. Moreover, in experiment [2], the Her2 level was 114% (inactive). Further, the differential viability (reversal) in experiment [6] (H69AR cells + 2 uM doxorubicin) was -10.7% (inactive). In addition, the inhibition was -0.66% (inactive) in experiment [7] and 22.3% (inactive) in experiment [8].
As for `COC(=O)CCSCc1cn2cc(Cl)ccc2n1`, the viability was 120% in experiment [1]; 120% (inactive) in experiment [3]; 87.3% (inactive) in experiment [4]; 99.5% (inactive) in experiment [5]; 98.2% in experiment [6] (setting [9]); 99.5% in experiment [6] (setting [10]). Besides, in experiment [2], the Her2 level is 106% (inactive). For the same molecule, the differential viability (reversal) in experiment [6] (H69AR cells + 2 uM doxorubicin) is 1.26% (inactive). For the same molecule, the inhibition in experiment [7] was -8% (inactive); in experiment [8], -9.84% (inactive).
In the case of `Cc1ccc(CCNC(=O)C2CCN(S(=O)(=O)c3c(C)nn(C)c3C)CC2)cc1`, the viability was 103% in experiment [1]; 103% (inactive) in experiment [3]; 114% (inactive) in experiment [4]; 89% (inactive) in experiment [5]; 96.1% in experiment [6] (setting [9]); 89% in experiment [6] (setting [10]). The Her2 level in experiment [2] is 115% (inactive). Besides, in experiment [6] (H69AR cells + 2 uM doxorubicin), the differential viability (reversal) is -7.15% (inactive). Moreover, the inhibition in experiment [7] is -1.92% (inactive); in experiment [8], -2% (inactive).
Take `Cc1c(C(=O)NCc2cccnc2)oc2ccc(S(=O)(=O)N3CCCCC3)cc12`: the viability was 71.5% in experiment [1]; 71.5% (inactive) in experiment [3]; 65.6% (inactive) in experiment [4]; 70.5% (inactive) in experiment [5]; 91.4% in experiment [6] (setting [9]); 70.5% in experiment [6] (setting [10]). Also, the Her2 level in experiment [2] is 89% (inactive). For the same molecule, in experiment [6] (H69AR cells + 2 uM doxorubicin), the differential viability (reversal) was -20.9% (inactive). For the same molecule, the figures for the inhibition in experiment [7] and in experiment [8] were -0.39% (inactive) and 4.1% (inactive), respectively.
For the molecule `COc1cc(C2c3c(n[nH]c3C)C(=O)N2c2ccc(Br)cc2)ccc1O` (stereo not given), the viability in experiment [1] was 95%; in experiment [3], 95% (inactive); in experiment [4] it was 73.9% (inactive); in experiment [5], 87.8% (inactive); in experiment [6] (setting [9]) it was 82.2%; in experiment [6] (setting [10]) it was 87.8%. For the same molecule, in experiment [2], the Her2 level was 62.5% (inactive). Further, the differential viability (reversal) in experiment [6] (H69AR cells + 2 uM doxorubicin) is 5.68% (inactive). Further, the values for the inhibition in experiment [7] and in experiment [8] were -0.13% (inactive) and -1% (inactive), respectively.
Turning to `CCN(Cc1cc2cc(OC)ccc2[nH]c1=O)C(=O)c1ccncc1`, the viability in experiment [1] was 89%; in experiment [3], 89% (inactive); in experiment [4], 97.8% (inactive); in experiment [5], 99.5% (inactive); in experiment [6] (setting [9]), 103%; in experiment [6] (setting [10]) it was 99.5%. The Her2 level in experiment [2] is 100% (inactive). For the same molecule, the differential viability (reversal) in experiment [6] (H69AR cells + 2 uM doxorubicin) was -3.88% (inactive). In addition, the inhibition is -2.13% (inactive) in experiment [7] and 9.05% (inactive) in experiment [8].
On to `Cc1nnc(NC(=O)Nc2cccc(Cl)c2)s1`, for which the viability in experiment [1] is 86%; in experiment [3], 86% (inactive); in experiment [4], 76.8% (inactive); in experiment [5], 63% (inactive); in experiment [6] (setting [9]) it was 84.1%; in experiment [6] (setting [10]), 63%. Further, the Her2 level in experiment [2] is 89.5% (inactive). Besides, in experiment [6] (H69AR cells + 2 uM doxorubicin), the differential viability (reversal) was -21% (inactive). The inhibition was -6.18% (inactive) in experiment [7] and -4.03% (inactive) in experiment [8].
With `O=C(COc1ccccc1F)NC1CC1`, the viability in experiment [1] is 94.5%; in experiment [3], 94.5% (inactive); in experiment [4] it was 88.7% (inactive); in experiment [5], 107% (inactive); in experiment [6] (setting [9]) it was 95%; in experiment [6] (setting [10]), 107%. In experiment [2], the Her2 level was 88.5% (inactive). The differential viability (reversal) in experiment [6] (H69AR cells + 2 uM doxorubicin) is 11.7% (inactive). Moreover, the inhibition in experiment [7] was -6.58% (inactive); in experiment [8], -2.5% (inactive).
Take `O=C(CSCCSCC(=O)c1ccco1)c1ccco1`: the viability in experiment [1] is 83.5%; in experiment [3] it was 83.5% (inactive); in experiment [4], 77.3% (inactive); in experiment [5], 101% (inactive); in experiment [6] (setting [9]) it was 90%; in experiment [6] (setting [10]) it was 101%. Further, the Her2 level in experiment [2] was 96% (inactive). Further, the differential viability (reversal) in experiment [6] (H69AR cells + 2 uM doxorubicin) was 11.3% (inactive). The inhibition in experiment [7] was 0.13% (inactive); in experiment [8], 8.85% (inactive).

As usually defined, the viability is a read-out of living cells in per cent, often relative to untreated cells. Usually inhibition stands for the drop in the measured response relative to a control, in per cent.
